Test results published in ChEMBL document CHEMBL4513216, “Probing the Open Global Health Chemical Diversity Library for Multistage-Active Starting Points for Next-Generation Antimalarials” (ACS Infect Dis, 2020).

Test: Toxicity liver stage against HepG2, at 10uM
Assay type: cell-based
Design: test concentration 10 uM, cell line HepG2-A16-CD81EGFP
Settings: human, HepG2-A16-CD81EGFP cells; read-out: INHIBITION
Outline: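 Uninfected HepG2-A16-CD81EGFP cells, 3 × 10^3 per well, 1536-well, plated on prespotted compound at 10 μM final, parasite-free screening media added to match infected plates; puromycin 10 μM positive, DMSO 0.5% negative; run in parallel with 48 h PbLuc assay at 37 °C, 5% CO2; viability by CellTiter-Glo luminescence, normalized to controls.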
Molecule `CCOC(=O)CNC(=O)NCc1cccn1Cc1ccccc1C` has a cytotoxicity at 10 µM of 4.9%. Molecule `CCOc1ncc(NC(=O)c2ccccn2)c(OCC)n1` has a cytotoxicity at 10 µM of -0.191%. Work on `O=C1CC2(CCN(S(=O)(=O)c3cccs3)C2)CN1c1cccc(F)c1` (configuration not stated) yielded a cytotoxicity at 10 µM of -1.51%. `CN(C)c1ncc(-c2cc(C(=O)NC(C)(C)CO)n(CC3CC3)c2)cn1` gave a cytotoxicity at 10 µM of -13.4%. `Cn1cccc1C(=O)NCc1cnc2n1CCN(c1ccccn1)C2` showed a cytotoxicity at 10 µM of -2.74%. With `COC[C@@]12CCO[C@@H]1CCN(C(=O)Cc1cccc(F)c1)C2` the cytotoxicity at 10 µM was -8.95%. `COc1nn(C)c2c1CCCN(C(=O)c1cccs1)C2` showed a cytotoxicity at 10 µM of 8.36%. Molecule `O=C(c1cnccn1)N1CCN(CC2CC2)c2ncccc2C1` has a cytotoxicity at 10 µM of -3.99%. `Cc1nc(N2CCCC2)nc2c1CCN(C(=O)C1CCC1)CC2` gave a cytotoxicity at 10 µM of 3.39%. With `COc1cccc2c1ccn2CCC(=O)NCCCC(=O)O` the cytotoxicity at 10 µM was 9.64%. `Cn1nc(CNC(=O)NCc2ccc(Cl)cc2)c2c1CCOC2` showed a cytotoxicity at 10 µM of 2.81%. Molecule `CCn1ccc(NC(=O)CCn2nc(C)c3ccccc32)n1` has a cytotoxicity at 10 µM of 4.51%. Work on `Cc1c(C(=O)N(C)CC(F)(F)F)nnn1-c1ccc(F)cc1` yielded a cytotoxicity at 10 µM of 7.92%. With `Cc1ccccc1-c1cc(CC2(C(=O)O)CCOCC2)on1` the cytotoxicity at 10 µM was -14.1%. In the case of `Cn1ccnc(Nc2ccc3c(c2)CCN3C(=O)c2ccoc2)c1=O`, the cytotoxicity at 10 µM is reported as -65.2%. Work on `CCC(C(=O)NCCc1ccn(-c2ccccc2)n1)N1CCCC1=O` (configuration not stated) yielded a cytotoxicity at 10 µM of 6.18%. Work on `COC(=O)[C@H](C)NC(=O)c1nc(C2CC2)n(-c2ccccc2Cl)n1` yielded a cytotoxicity at 10 µM of -1.76%. Molecule `CN(C)C(=O)CNC(=O)c1nc(C2CC2)n(-c2ccccc2Cl)n1` has a cytotoxicity at 10 µM of -2.03%. Molecule `CCN(CCNS(=O)(=O)C1CCOCC1)C(=O)OC(C)(C)C` has a cytotoxicity at 10 µM of -1.8%. `Cc1ncc(C(=O)NCCNc2ccncc2)s1` gave a cytotoxicity at 10 µM of 1.72%. `CC(=O)N1CCC(NC(=O)c2cc(S(N)(=O)=O)ccc2C)CC1` gave a cytotoxicity at 10 µM of 11.7%. `NC(=O)N1CCCC(C(=O)NCCOc2ccc(F)cc2F)C1` (configuration not stated) gave a cytotoxicity at 10 µM of 3.26%. `CC(C)c1nc2cc(NC(=O)Cn3ccccc3=O)ccc2o1` gave a cytotoxicity at 10 µM of -17.8%. In the case of `Cc1c(NC(C)C(C)C)cccc1C(=O)NCc1nnc(C)n1C` (configuration not stated), the cytotoxicity at 10 µM is reported as 6.45%. In the case of `Cc1ccnc(NCc2cccc(OCCN3CCOCC3)c2)n1`, the cytotoxicity at 10 µM is reported as 2.5%. Molecule `CCCn1nc2c(cc1=O)CN(Cc1ncc(C(C)(C)C)o1)CC2` has a cytotoxicity at 10 µM of -7.17%. `COc1ccc(C2CCCN2C(=O)NCCNc2ccccn2)cc1` (configuration not stated) gave a cytotoxicity at 10 µM of 6.64%. Work on `CN(C)S(=O)(=O)Nc1ccc(-n2nncc2C(F)(F)F)cc1` yielded a cytotoxicity at 10 µM of -2.64%. `OC(CN(Cc1ccccc1)Cc1ccon1)c1ccco1` (configuration not stated) gave a cytotoxicity at 10 µM of 4.42%. For `CCc1cc(NC(=O)c2cccc(OCC(F)(F)F)n2)[nH]n1`, the cytotoxicity at 10 µM was -1.42%. With `CCCC(C)(C)NC(=O)c1cnc(C)s1` the cytotoxicity at 10 µM was 4.51%. Work on `CCS(=O)(=O)N1CCC(OCCCc2ccccc2)C1` (configuration not stated) yielded a cytotoxicity at 10 µM of 8.59%. For `CC(C)C(C)(C#N)NC(=O)Cn1nnc(-c2cc3ccccc3o2)n1` (configuration not stated), the cytotoxicity at 10 µM was 5.76%. Work on `COc1ccccc1CC(C)(C)NC(=O)CNS(C)(=O)=O` yielded a cytotoxicity at 10 µM of 4.21%. For `CN(C)C(=O)CNC(CC(F)(F)F)c1ccc(F)cc1` (configuration not stated), the cytotoxicity at 10 µM was -3.08%. `Cc1ccsc1CNC(=O)c1ccc2c(c1)CCC(=O)N2` gave a cytotoxicity at 10 µM of 4.91%. For `CC(C)N(Cc1cccnc1)C(=O)CNc1ccc(C#N)cc1`, the cytotoxicity at 10 µM was 1.44%. `CCn1c(CN2CCCC(Cn3cncn3)C2)nc2c(F)cccc21` (configuration not stated) gave a cytotoxicity at 10 µM of 6.49%. For `c1cnc(N2CCN(Cc3nnnn3C3CC3)CC2)nc1`, the cytotoxicity at 10 µM was 9.29%. Molecule `Cc1ncsc1C(=O)NCCCN1CCCCCC1=O` has a cytotoxicity at 10 µM of -3.51%. With `O=C(NC1CCN(c2ncccc2F)C1)c1cccc(-n2ccnn2)c1` (configuration not stated) the cytotoxicity at 10 µM was 7.49%. With `O=C(c1cc(Cl)c2c(c1)OCO2)N1CCN(c2ccccn2)CC1` the cytotoxicity at 10 µM was -2.67%. Molecule `Cc1ccc(F)c(C(=O)N2CCN(S(C)(=O)=O)[C@@H](C)C2)c1` has a cytotoxicity at 10 µM of -10.3%. With `CC(C)NC(=O)N1CC[C@@H]2CN(S(C)(=O)=O)CCO[C@@H]2C1` the cytotoxicity at 10 µM was -102%. Work on `O=C(c1ccccn1)N1C[C@@H](OCc2cccnc2)[C@H]2OCCC[C@@H]21` yielded a cytotoxicity at 10 µM of -0.187%. Work on `CCc1cnc(C)nc1NC1CC(=O)N(CC2CCCCC2)C1` (configuration not stated) yielded a cytotoxicity at 10 µM of -6.38%. `COCCN1CCC(c2nc3c([nH]2)CC(C)(C)CNC3=O)C1` (configuration not stated) gave a cytotoxicity at 10 µM of -2.18%. In the case of `CCN(Cc1cnn(CC)c1)C(=O)Cn1c(=O)c(C)nc2ccccc21`, the cytotoxicity at 10 µM is reported as 0.791%. For `O=C(CN1CCNCC1)NCc1ccc2sccc2c1`, the cytotoxicity at 10 µM was 1.16%. In the case of `CC1(C)CN(Cc2nnc(-c3cccnc3)o2)CC[C@]1(C)O`, the cytotoxicity at 10 µM is reported as -10.2%. With `Cn1cc(CN2CCCC(Cn3cc(CCCO)nn3)C2)cn1` (configuration not stated) the cytotoxicity at 10 µM was -3.51%. In the case of `O=C(CC[C@@H]1CCCN2CCCC[C@H]12)NCCc1nc(O)cc(O)n1`, the cytotoxicity at 10 µM is reported as -0.392%. In the case of `Cc1ncsc1CCC(=O)NCc1csc(N2CCCC2)n1`, the cytotoxicity at 10 µM is reported as -2.56%. With `CCCN1CCCC2(CCN(Cc3cncn3C3CCCCC3)C2)C1=O` (configuration not stated) the cytotoxicity at 10 µM was 5.89%. With `Nc1nc2c(c(NCC(c3cccnc3)N3CCOCC3)n1)CCCC2` (configuration not stated) the cytotoxicity at 10 µM was -14.9%. In the case of `CC(C)Cc1cc(C(=O)NCC(O)c2ccc(F)cc2)n(C)n1` (configuration not stated), the cytotoxicity at 10 µM is reported as -2.96%. Molecule `Cc1noc(CC2CCN(C(=O)C(c3ccccc3C)N(C)C)CC2)n1` (configuration not stated) has a cytotoxicity at 10 µM of 1.86%. `Cc1ccsc1CN(Cc1ccccn1)CC(C)C` showed a cytotoxicity at 10 µM of -13.4%. For `Cc1ccc(CC(=O)Nc2cc(C(C)C)n[nH]2)cn1`, the cytotoxicity at 10 µM was -1.71%. `Cc1oc(-c2ccco2)nc1CNC1CCCN(c2cccnn2)C1` (configuration not stated) showed a cytotoxicity at 10 µM of -2.87%. With `O=C(c1cccc(N2CCCC2=O)c1)N1CCCC(n2cccn2)C1` (configuration not stated) the cytotoxicity at 10 µM was -8.22%. Molecule `CC(C)CCN(C)Cc1nc2c(cnn2C)c(=O)[nH]1` has a cytotoxicity at 10 µM of -11.2%. With `Cc1cc(C(=O)NCc2ccnc(OCC(F)(F)F)c2)on1` the cytotoxicity at 10 µM was -9.63%. Work on `Fc1ccc(-c2nc(CN3CCn4c(nnc4C4CC4)C3)co2)cc1` yielded a cytotoxicity at 10 µM of -7.72%. `Cc1oc(C)c(C(=O)N2CCCN(c3nccs3)CC2)c1C` showed a cytotoxicity at 10 µM of 1.53%. `Cc1nc(C)n(CC2CN(CCOc3cccc(F)c3)CCO2)n1` (configuration not stated) showed a cytotoxicity at 10 µM of -12.7%. Molecule `CCCc1n[nH]c(C2CN(CCCS(=O)(=O)N(C)C)CCO2)n1` (configuration not stated) has a cytotoxicity at 10 µM of -11.9%. Molecule `O=C(Cc1csc(-c2ccco2)n1)N1CCN(c2nccs2)CC1` has a cytotoxicity at 10 µM of -9.26%. For `O=C(NCc1cccc(F)c1)NCC(O)c1cccc(F)c1` (configuration not stated), the cytotoxicity at 10 µM was -7.58%. With `CC(C)c1[nH]c2ncccc2c1CN1CCOCC1` the cytotoxicity at 10 µM was 0.752%. `CCCNC(=O)[C@@H]1CCCN1[C@@H](C(=O)NC)C1CC1` showed a cytotoxicity at 10 µM of 1.32%. Work on `Cc1ncc(CN2CCOCC2)c2cc(C(=O)c3ccc(Br)cc3)oc12` yielded a cytotoxicity at 10 µM of 3.54%. `c1csc(CN2C[C@@H]3OCCN(CC4CCCO4)[C@@H]3C2)c1` (some centres not stated) showed a cytotoxicity at 10 µM of -6.31%. For `CN(C)S(=O)(=O)N1CCC[C@]2(C[C@@H](Oc3ccccn3)CO2)C1`, the cytotoxicity at 10 µM was -2.31%. With `c1cc(CN2CCC3(CCOCC3COCC3CC3)CC2)ccn1` (configuration not stated) the cytotoxicity at 10 µM was -9.52%. For `Cc1nn(C)c(N(C)C)c1CNCCOc1ccc2c(c1)OCO2`, the cytotoxicity at 10 µM was -1.34%. In the case of `COc1cc(N2CC3(CCN(S(C)(=O)=O)C3)C2)ncn1`, the cytotoxicity at 10 µM is reported as 9.43%. `COCCCN1CCCC12CCN(c1ncccn1)CC2` showed a cytotoxicity at 10 µM of 2.87%. Work on `CN(C)Cc1nnn2c1CN(Cc1cccnc1)CCC2` yielded a cytotoxicity at 10 µM of 5.69%. Molecule `O=C(O)c1c(-c2cccnc2)ncc2c1CCN(CC1CCOC1)C2` (configuration not stated) has a cytotoxicity at 10 µM of -2.55%. In the case of `CCCS(=O)(=O)N1C[C@@H](Oc2ccccn2)[C@H]2OCCC[C@H]21`, the cytotoxicity at 10 µM is reported as 0.516%. With `Cc1noc([C@@H]2C[C@@H]3CCN(c4nnc(C)s4)C[C@H]3O2)n1` the cytotoxicity at 10 µM was 5.35%.
